# Most compounds without a hit are left out; they make up all but 3.5% or so of the library.
# MrgX1 ag – agonists of human MrgX1 receptor, primary screen, HEK293 cells, Fluo-4 calcium flux; 0.44% of 310,000 active; Mas-related G-protein coupled receptor member X1 (Homo sapiens), Q96LB2; Fluo-4 calcium fluorescence, agonist mode; active compounds read high; B-score at 10 µM;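 active = calcium response B-score plate-corrected fluorescence ratio at least 3 library SD, with starting fluorescence B-score inside 5 SD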
# Target sequence (Q96LB2 whole entry, looked up): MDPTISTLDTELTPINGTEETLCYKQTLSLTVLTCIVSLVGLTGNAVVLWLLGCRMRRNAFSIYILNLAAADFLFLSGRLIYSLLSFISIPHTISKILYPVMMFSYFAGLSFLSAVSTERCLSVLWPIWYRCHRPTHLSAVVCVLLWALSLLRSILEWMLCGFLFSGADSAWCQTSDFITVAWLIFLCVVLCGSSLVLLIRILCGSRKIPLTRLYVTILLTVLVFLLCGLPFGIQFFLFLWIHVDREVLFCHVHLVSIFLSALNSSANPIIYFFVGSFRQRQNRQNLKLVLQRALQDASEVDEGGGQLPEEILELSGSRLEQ
#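 Material – MrgX1-expressing HEK293 cells · Input – 15,000 cells seeded per well · Dosing – compound as first of three additions · Times – overnight seeding, then 1 h dark dye loading · Measured by – kinetic Fluo-4 NW fluorescence of intracellular calcium · Read-out – B-scored fluorescence response ratio · Benchmarks – positive and negative control wells on each plate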
# MrgX1 antag – antagonists of human MrgX1 receptor, primary screen, HEK293 cells, Fluo-4 calcium flux. Mas-related G-protein coupled receptor member X1 (Homo sapiens), Q96LB2. BAM8-22 antagonism; active compounds read low. B-score at 10 µM. 1.3% of 310,000 active. AID 588676, 2011;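 active = calcium-response B-score plate-corrected more than 3 library SD below zero, starting fluorescence within 5 deviations, no agonist response on first addition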;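 note: peak minus trough fluorescence over baseline after final BAM8-22 challenge near maximal dose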
# RGS4 act – RGS4 potentiators or activators, primary screen, cell-based, HEK293 M3R inducible RGS4, calcium flux; carbachol calcium flux Fluo4; active compounds read low; AID 463111, 2010; 0.92% of 310,000 active; B-score at 10 µM;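 active = B-score of the integrated calcium signal more than 4 SD below the library mean, with starting fluorescence not abnormally high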;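 note: negative B-score means reduced calcium response which marks RGS4 activation or potentiation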
#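 Detection: kinetic calcium fluorescence imaging with Fluo4-AM dye, 2 µM / Material: HEK293 cells with stable M3R and inducible RGS4 / Schedule: recording 10 s baseline at 1 Hz, 100 s post-agonist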
# RGS4 block – RGS4 inhibitors, primary screen, cell-based, HEK293 M3R inducible RGS4, calcium flux. Fluo-4 calcium flux; active compounds read high; triggered by carbachol at its EC20. B-score at 10 µM. 0.45% of 310,000 active. AID 463165, 2010. Regulator of G-protein signaling 4 (Homo sapiens), P49798;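 active = B-score, a plate-corrected calcium signal, over three deviations above library mean, with baseline fluorescence within five deviations of library mean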;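 note: RGS4 expression induced by doxycycline in cells with stable M3 receptor; B-score is computed from the integrated fluorescence ratio over baseline after carbachol; higher B-score means a larger calcium signal and so more RGS4 inhibition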
# Target sequence (P49798 whole entry, looked up): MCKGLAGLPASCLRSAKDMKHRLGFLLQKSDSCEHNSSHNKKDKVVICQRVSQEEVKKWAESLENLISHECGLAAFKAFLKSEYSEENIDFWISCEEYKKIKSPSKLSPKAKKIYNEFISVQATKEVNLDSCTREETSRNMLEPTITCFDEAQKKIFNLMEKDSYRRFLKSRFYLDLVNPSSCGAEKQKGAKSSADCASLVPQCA
# MrgX1 PAM – positive allosteric modulators of MrgX1, primary screen, HEK293 cells, Fluo-4 calcium flux; 0.63% of 310,000 active; FDSS; active compounds read high; Mas-related G-protein coupled receptor member X1 (Homo sapiens), Q96LB2; B-score at 10 µM;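 active = plate-corrected calcium response at least 3 library SD above typical, normal starting fluorescence, not activating the receptor alone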;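 note: compound read alongside a low EC10 to EC30 dose of BAM8-22 agonist; peak minus trough fluorescence over baseline measured at the second addition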
# A number is an active result; i = inactive; nt = no result shown.
SMILES,MrgX1 ag,MrgX1 antag,RGS4 act,RGS4 block,MrgX1 PAM
Cn1c(=O)c2c(nc(SCCN3CCCCC3)n2Cc2ccc(Cl)cc2)n(C)c1=O,i,i,-6.97,i,i
N#Cc1nc(COc2ccc(Cl)cc2)oc1N1CCN(Cc2ccccc2)CC1,i,i,-7.01,i,i
Cc1ccccc1C(C(=O)NC1CCCCC1)N(C(=O)c1ccccn1)c1cccnc1 (configuration not stated),i,i,i,i,i
Cc1ccc(-c2cc(C(=O)N3CCN(c4ncccn4)CC3)c3ccccc3n2)cc1,i,i,i,i,i
Cc1ccc(CNC(=O)CCC2CCCN(C(=O)CCC(F)(F)F)C2)o1 (configuration not stated),i,i,i,i,i
Clc1ccc(-c2c(C3=NCCCN3)nnn2-c2ccc(Cl)cc2)cc1,i,i,i,i,i
Cc1ccc(NC(=O)C2CCCN(S(=O)(=O)c3ccc4[nH]c(=O)ccc4c3)C2)cc1C (configuration not stated),i,i,i,i,i
CCC/C=C(\CCC)C(NS(=O)(=O)c1ccc(C(F)(F)F)cc1)c1ccccc1 (configuration not stated),i,i,-8.15,i,i
CC1CN(C(=O)c2ccccc2)c2ccccc2NC1=O (configuration not stated),i,i,i,i,i
CN(Cc1ccccc1)CC(O)COc1ccc(CNCc2ccc(Cl)s2)cc1 (configuration not stated),i,i,i,i,i
COc1ccc(NC(=O)[C@H](C)NC(=O)[C@@H]2Cc3ccccc3CN2C(=O)OC(C)(C)C)cc1,i,i,i,i,i
CCOC(=O)COc1ccc(S(=O)(=O)Nc2ccc3c(c2)OCO3)cc1,i,i,-8.5,i,i
COc1ccc(/C=C2\SC(N3CCc4ccccc4C3)=NC2=O)cc1,i,-4.7,i,i,i
Cc1cc(NS(=O)(=O)c2ccc(NC(=O)c3cc(-c4ccccc4Cl)nc4ccccc34)cc2)no1,34,i,i,i,i
O=C(COc1cccc(NC(=O)c2ccccc2)c1)c1ccccc1,i,i,i,i,i
CCC1=NN(C(=O)c2ccc([N+](=O)[O-])cc2)C(O)(c2ccccc2)C1 (configuration not stated),i,i,i,i,14
O=C(C1=C(O)C(=O)N(CC2CCCO2)C1c1cccc(O)c1)c1ccco1 (configuration not stated),i,i,i,i,i
CCOC(=O)Nc1ccc2c(c1)N(C(=O)CCN(C)C)c1ccccc1S2,i,i,-7.01,i,i
CC/C(O)=C(\C#N)c1nnc2n1CCCCC2,i,i,i,i,i
Cc1cc(C(=O)N/N=C/c2cccs2)no1,27.9,i,i,i,i
Oc1ccc(NC(=S)N=Nc2c(O)[nH]c3ccc(Br)cc23)cc1,nt,nt,i,i,nt
O=C(NCCOc1ccccc1)C1CCC(=O)N(C2CCCCCC2)C1 (configuration not stated),i,i,i,i,i
COc1ccc(/C(O)=C/C(=O)C(=O)NNC(=O)c2ccccc2)cc1,i,i,i,i,i
O=C(NC1CCCCCC1)c1ccc(Br)o1,i,i,i,i,i
COc1ccc(/C=C/C(=O)NC(=S)NNC(=O)c2cnccn2)cc1,i,-6.49,i,i,i
SMILES,MrgX1 ag,MrgX1 antag,RGS4 act,RGS4 block,MrgX1 PAM
Cc1cc(C)nc(SCc2nnc(SCc3ccccc3Cl)o2)n1,i,i,i,i,i
Cn1c(CSc2nc3ccccc3s2)nnc1SCC(=O)NCc1cccnc1,i,i,i,i,i
COC(=O)C1=NN(C(=O)c2ccccc2)C(O)(c2ccc([N+](=O)[O-])cc2)C1 (configuration not stated),54,i,i,i,i
NC(=O)NC(=O)C(Nc1ccc(N2CCCCC2)cc1)c1ccccc1 (configuration not stated),i,i,-9.1,i,i
Cc1nc2ccccc2n1S(=O)(=O)c1cc(C(=O)O)ccc1Cl,i,i,i,i,i
CC(C)c1ccc(N(CC(=O)NCCSCc2ccco2)S(C)(=O)=O)cc1,i,i,i,i,7.1
Cc1nnc(N2CCC(C(=O)N3CCCCC3)CC2)c2nn(-c3ccc(Cl)cc3)c(C)c12,i,i,i,i,i
C/C(=N\NC(=S)NCc1ccccc1)c1ccco1,i,i,i,i,8.15
C(=N\Nc1nc(N2CCCCC2)nc(N2CCCCC2)n1)/c1c[nH]c2ccccc12,i,i,i,i,i
CC(CCc1ccccc1)NC(=O)Cc1cccs1 (configuration not stated),i,i,i,i,i
O=c1cc(N2CCCCC2)c(-c2ccccc2)nn1Cc1ccc(Cl)cc1Cl,i,i,-8.67,i,i
CN(C)c1ccc(/C=C2\N=C(c3ccc(Cl)c([N+](=O)[O-])c3)NC2=O)cc1,i,-6.9,i,i,i
COc1ccc(NC(=O)COc2ccccc2C(=O)NCC(c2ccccc2)N(C)C)cc1Cl (configuration not stated),i,i,-9.4,i,i
Cc1cc(Cl)c(S(=O)(=O)N/N=C/c2ccc3c(c2)OCO3)c(Cl)c1,i,i,-8.21,i,i
COc1cc(/C=N/NC(=O)c2ccc(N)cc2)ccc1OC(=O)c1cccc(C)c1,i,-5.57,-8.52,i,i
CCc1cccc(NC(=O)c2cc(S(=O)(=O)N(C)C)ccc2N2CCCC2)c1,i,i,i,i,i
CNC(=O)COC(=O)/C=C/c1cccs1,i,i,i,i,6.5
Clc1ccc(CSc2ncn(-c3ccccc3)n2)cc1,i,i,-7.21,i,i
COc1ccnc(CSC(N)=Nc2ccccc2OC)c1,i,i,i,i,i
CCS(=O)(=O)C1=NN2C(=N)/C(=C\c3ccc(OS(=O)(=O)c4ccccc4)cc3)C(=O)N=C2S1,i,i,i,i,7.2
CCCc1cc(O)c2c(C)cc(=O)oc2c1,30.5,i,i,i,i
CCOC(=O)C1=C(C)N(CC(C)C)C(=O)/C1=C\c1ccc(OCC(=O)Nc2ccccc2)cc1,i,i,-7.1,i,i
CN(C)c1ccc(/C=N/N(CCO)C2=NS(=O)(=O)c3ccccc32)cc1,i,i,-7.9,i,i
CCOC(=O)C1=NN(C(=O)c2ccc(C)cc2)C(O)(c2ccc(Cl)cc2)C1 (configuration not stated),54,i,-9.3,i,i
CC1CCc2nc3ccccc3c(C(=O)OCC(=O)N3CCc4ccccc43)c2C1 (configuration not stated),i,i,i,i,i
CCn1c(SCc2cccc(C(F)(F)F)c2)nnc1-c1ccco1,i,-6.37,i,i,i

# Source: PubChem (Johns Hopkins Ion Channel Center)
